Tests used:
[1] = Half life was determined; format: ADME; conditions: rat
Procedure, shortened: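 Rats anesthetized with pentobarbital/barbital received a single iv dose, 0.2 or 0.08 mg/kg. AI 0.3 μg/kg iv given at 5 min, then every 10 min for 210 min. Half-life = time for the AI pressor response to fall to 50% of its peak inhibition.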

Canis familiaris [2] = experiment: Effect on pressor response of angiotensin I in anesthetized dog, dose 0.9 mg/kg administered intravenously; format: functional, Canis lupus familiaris; conditions: route intravenous
Procedure, shortened: (§1)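 Mongrel dogs, 7.3–15.5 kg, anesthetized with barbital/pentobarbital iv, tracheotomized and vagotomized, n = 4. Cumulative iv doses in saline (0.2 mL/kg) spaced 30 min apart. AI and AII 1 μg/kg iv challenges given after each dose; the second pre-dose set served as control.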

Canis familiaris [3] = experiment: Effect on pressor response of angiotensin I in conscious dog at 60-65 min, dose 2 mg/kg administered orally; format: functional, Canis lupus familiaris; conditions: route oral
Procedure, shortened: (§2)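 Conscious fasted mongrel dogs of both sexes, 6.8–15.3 kg, with femoral cannulas. Drug given orally in 0.25% methylcellulose with 3% glycerin (2 mL/kg), n = 4 per dose. AI 0.3, AII 0.1 and NE 1 μg/kg iv challenges. The second pre-dose set served as control; response measured at 60–65 min post-dose.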

Canis familiaris [4] = experiment: Effect on pressor response of angiotensin II in anesthetized dog, dose 0.1 mg/kg administered intravenously; format: functional, Canis lupus familiaris; conditions: route intravenous; procedure, shortened: as §1
Canis familiaris [5] = experiment: Effect on pressor response of angiotensin II in anesthetized dog, dose 0.3 mg/kg administered intravenously; format: functional, Canis lupus familiaris; conditions: route intravenous; procedure, shortened: as §1
Canis familiaris [6] = experiment: Effect on pressor response of angiotensin II in anesthetized dog, dose 0.9 mg/kg administered intravenously; format: functional, Canis lupus familiaris; conditions: route intravenous; procedure, shortened: as §1
Rattus norvegicus [7] = experiment: Effect on systolic blood pressure was determined in renal hypertensive rat, administered orally at a dose 100 mg/kg; format: functional, Artery; conditions: route oral
Procedure, shortened: (§3)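 Renal hypertensive rats were prepared by clipping the left renal artery (0.22-mm clip) in 4-week-old male CD rats and held 6 weeks. Overnight-fasted rats were dosed orally with aqueous solution (5 mL/kg), water as control. Tail-cuff systolic pressure and heart rate measured 2 h post-dose. ANOVA with Duncan's test; ED30 by linear regression.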

Rattus norvegicus [8] = experiment: Effect on systolic blood pressure was determined in renal hypertensive rat, administered orally at a dose 10 mg/kg; format: functional, Artery; conditions: route oral; procedure, shortened: as §3
Rattus norvegicus [9] = experiment: Effect on systolic blood pressure was determined in renal hypertensive rat, administered orally at a dose 30 mg/kg; format: functional, Artery; conditions: route oral; procedure, shortened: as §3
Rattus norvegicus [10] = experiment: Percent change was determined in bradykinin depressor response in anesthetized normotensive rat, administered intravenously at dose 0.090 mg/kg; format: functional; conditions: dose 0.09 mg/kg; route intravenous
Procedure, shortened: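 Male Charles River CD rats (380–500 g), pentobarbital Na 15 mg/kg plus barbital 220 mg/kg ip, tracheotomized, femoral artery/vein cannulated, kept at 37 °C. Control bradykinin 1 μg/kg iv depressor response, separate from angiotensin tests; drug iv in 0.9% saline (1 mL/kg, free base) 10 min later, Bk 5 min after each cumulative dose (0.0033–0.27 mg/kg). Maximum fall in arterial pressure versus control response; N = 8.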

Rattus norvegicus [11] = experiment: Percent decrease in angiotensin I pressor response was measured in rat, administered intravenously at dose 0.010 mg/kg; format: functional; conditions: dose 0.01 mg/kg; route intravenous
Procedure, shortened: (§4)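 Anesthetized (pentobarbital Na 15 mg/kg + barbital 220 mg/kg ip), tracheotomized male Charles River CD rats, 380–500 g, femoral cannulas, heated board at 37 °C. Control pressor responses to angiotensin I 0.3 μg/kg then angiotensin II 0.1 μg/kg iv; drug iv in 0.9% saline (free base), AI and AII repeated at 5-min intervals, cumulative 0.01–0.81 mg/kg. Peak arterial pressure rise versus control.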

Rattus norvegicus [12] = experiment: Percent decrease in angiotensin I pressor response was measured in rat, administered intravenously at dose 0.27 mg/kg; format: functional; conditions: route intravenous; procedure, shortened: as §4
Rattus norvegicus [13] = experiment: Percent decrease in angiotensin I pressor response was measured in rat, administered intravenously at dose 0.81 mg/kg; format: functional; conditions: route intravenous; procedure, shortened: as §4
Rattus norvegicus [14] = experiment: Hypotensive activity was determined in low-sodium treated rat, dose 30 mg/kg administered orally at 2 hr; format: functional; conditions: route oral
Procedure, shortened: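 Male CD rats, 11 weeks old, kept on a sodium-deficient diet for 3 weeks and fasted overnight, were dosed orally with aqueous solutions (5 mL/kg), water as control. Systolic pressure measured by tail cuff at the stated post-dose time. ANOVA with Duncan's test.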

Rattus norvegicus [15] = experiment: Decrease in systolic blood pressure of Spontaneous Hypertensive Rats (SHR) pretreated with hydrochlorothiazide upon oral administration at 10 mm/kg; format: functional, Artery
Procedure, shortened: (§5)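 Male SHR, 13 weeks old, given HCTZ 25 mg/kg po in 0.25% methylcellulose daily for 3 days. Drug given orally in water (5 mL/kg) 1 h after the third dose. Tail-cuff systolic pressure and pulse-count heart rate taken 1.5 h later after 20 min warming at 38 °C. ANOVA with Duncan's test; ED30 by linear regression.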

Rattus norvegicus [16] = experiment: Decrease in systolic blood pressure of Spontaneous Hypertensive Rats (SHR) pretreated with hydrochlorothiazide upon oral administration at 30 mm/kg; format: functional, Artery; procedure, shortened: as §5
Rattus norvegicus [17] = species: Rattus norvegicus; experiment: Dose required to reduce systolic blood pressure by 30 mmHg; format: functional; conditions: Artery; procedure, shortened: as §5
Rattus norvegicus [18] = species: Rattus norvegicus; experiment: Effective dose was determined to increase the vasoResponse in rat; format: functional
Procedure, shortened: (§6)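 Anesthetized (pentobarbital/barbital ip) male Charles River CD rats, 380–500 g, kept at 37 °C. Femoral artery blood pressure recorded. Control depressor response to bradykinin 1 μg/kg iv, then cumulative iv drug in 0.9% saline (1 mL/kg), 0.0033–0.27 mg/kg. Bk challenge 5 min after each dose. ED50 = dose giving a 50% change from control, by linear regression; N = 8.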

Rattus norvegicus [19] = experiment: Effective dose to produce ACE inhibition in rat, administered intravenously; format: functional; conditions: iv
Procedure, shortened: (§7)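 Male Charles River CD rats, 380–500 g, anesthetized with pentobarbital Na 15 mg/kg plus barbital 220 mg/kg ip, held at 37 °C. Femoral artery pressure recorded. AI 0.3 μg/kg and AII 0.1 μg/kg given iv as challenges. Cumulative iv drug in saline, 0.01–0.81 mg/kg, each dose followed by AI/AII challenges at 5-min intervals. ED50 = 50% change from control response, by linear regression.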

Rattus norvegicus [20] = experiment: Change in heart rate was determined at a dose 3 mg/kg; format: functional; procedure, shortened: as §5
Rattus norvegicus [21] = experiment: Change in heart rate was determined in renal hypertensive rat, administered orally at a dose 100 mg/kg; format: functional; conditions: route oral; procedure, shortened: as §3
Rattus norvegicus [22] = experiment: Change in heart rate was determined in renal hypertensive rat, administered orally at a dose 30 mg/kg; format: functional; conditions: route oral; procedure, shortened: as §3
Rattus norvegicus [23] = experiment: Effect on vasopressor response caused by angiotensin I (AI) in anesthetized normotensive rat, administered intravenously at dose 0.090 mg/kg; format: functional; conditions: dose 0.09 mg/kg; route intravenous; procedure, shortened: as §7
Rattus norvegicus [24] = experiment: Activity against the bradykinin Response in anesthetized normotensive rat, administered intravenously at dose 0.0033 mg/kg; format: functional; conditions: route intravenous; procedure, shortened: as §6
Rattus norvegicus [25] = experiment: Activity against the bradykinin Response in anesthetized normotensive rat, administered intravenously at dose 0.010 mg/kg; format: functional; conditions: dose 0.01 mg/kg; route intravenous; procedure, shortened: as §6
Rattus norvegicus [26] = experiment: Activity against the bradykinin Response in anesthetized normotensive rat, administered intravenously at dose 0.030 mg/kg; format: functional; conditions: dose 0.03 mg/kg; route intravenous; procedure, shortened: as §6
Canis familiaris [27] = experiment: Effect on pressor response of angiotensin I in conscious dog at 60-65 min, dose 1 mg/kg administered orally; format: functional, Canis lupus familiaris; conditions: route oral; procedure, shortened: as §2
Rattus norvegicus [28] = experiment: Change in heart rate was determined at a dose 10 mg/kg; format: functional; procedure, shortened: as §5

CCOC(=O)[C@H](CCc1ccccc1)N[C@@H](C)C(=O)N1C(=O)CC[C@H]1C(=O)O
half-life [1]: 2 h
Blood pressure (Canis familiaris [2]): 28 mmHg
Blood pressure (Canis familiaris [3]): 8 mmHg
Blood pressure (Canis familiaris [4]): 64 mmHg
Blood pressure (Canis familiaris [5]): 68 mmHg
Blood pressure (Canis familiaris [6]): 73 mmHg
Activity (Rattus norvegicus [7]): 186 mmHg
Activity (Rattus norvegicus [8]): 204 mmHg
Activity (Rattus norvegicus [9]): 204 mmHg
Change (Rattus norvegicus [10]): 69%
Decrease (Rattus norvegicus [11]): 6%
Decrease (Rattus norvegicus [12]): 63%
Decrease (Rattus norvegicus [13]): 92%
Activity (Rattus norvegicus [14]): 135 mmHg
Blood pressure (Rattus norvegicus [15]): 189 mmHg
Blood pressure (Rattus norvegicus [16]): 190 mmHg
ED30 (Rattus norvegicus [17]): 3.5 mg/kg
ED50 (Rattus norvegicus [18]): 0.012 mg/kg
ED50 (Rattus norvegicus [19]): 0.13 mg/kg
Heart rate (Rattus norvegicus [20]): 374 beats min-1
Heart rate (Rattus norvegicus [21]): 454 beats min-1
Heart rate (Rattus norvegicus [22]): 481 beats min-1
Response (Rattus norvegicus [23]): 33 mmHg
Response (Rattus norvegicus [24]): -44 mmHg
Response (Rattus norvegicus [25]): -58 mmHg
Response (Rattus norvegicus [26]): -61 mmHg
Blood pressure (Canis familiaris [27]): 23 mmHg
Heart rate (Rattus norvegicus [28]): 369 beats min-1
